Format in all cases: functional
Assay [1] relates to Rattus norvegicus. Briefly: Reduction in paw swelling at 100 mg/kg po dose in rat using adjuvant arthritis test; value is +10 indicates exacerbation of paw swelling.
Assay [2] relates to Rattus norvegicus. Briefly: Reduction in paw swelling at 100 mg/kg po dose in rat using adjuvant arthritis test.
The species entered for assay [3] is Rattus norvegicus. Description: (§1) Potency relative to [2-(2,4-Dichloro-phenoxy)-phenyl]-acetic acid in rat adjuvant arthritis test.
For assay [4], the system named is Rattus norvegicus. Briefly: Reduction in paw swelling at 100 mg/kg po dose in rat using adjuvant arthritis test; value is +23 indicates exacerbation of paw swelling.
Assay [5] has as its system Rattus norvegicus. Description: Reduction in paw swelling at 100 mg/kg po dose in rat using adjuvant arthritis test; value is +8 indicates exacerbation of paw swelling.
Assay [6] concerns Rattus norvegicus. Description: Reduction in paw swelling at 100 mg/kg po dose in rat using adjuvant arthritis test; value is +14 indicates exacerbation of paw swelling.
For assay [7], the species on record is Rattus norvegicus. Description: Minimum ulcerogenic dose(MUD) of the compound.
The species entered for assay [8] is Rattus norvegicus. Description: Minimum ulcerogenic dose(MUD) of the compound;Value ranges from (400-800).
For assay [9], the system named is Rattus norvegicus. Description: Reduction in paw swelling at 100 mg/kg po dose in rat using adjuvant arthritis test; value is +6 indicates exacerbation of paw swelling.
Assay [10] has as its system Rattus norvegicus. Description: Reduction in paw swelling at 100 mg/kg po dose in rat using adjuvant arthritis test; value is +12 indicates exacerbation of paw swelling.
The subject of assay [11] is Rattus norvegicus. Briefly: Reduction in paw swelling at 100 mg/kg po dose in rat using adjuvant arthritis test; value is +9 indicates exacerbation of paw swelling.
The species named for assay [12] is Rattus norvegicus. The assay is described as §1. The essentials:
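Established (therapeutic) adjuvant arthritis test in rats: the drug was given after arthritis had fully developed. Relative potency against the reference standard was derived from a three-dose-level assay based on paw volume changes.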
The source holds these as a separate data set.

The subject of assay [13] is Rattus norvegicus. Description: Reduction in paw swelling at 100 mg/kg po dose in rat using adjuvant arthritis test; value is +1 indicates exacerbation of paw swelling.
Assay [14] concerns Rattus norvegicus. Description: Reduction in paw swelling at 100 mg/kg po dose in rat using adjuvant arthritis test; value is +3 indicates exacerbation of paw swelling.
Assay [15] relates to Rattus norvegicus. Briefly: Reduction in paw swelling at 100 mg/kg po dose in rat using adjuvant arthritis test; value is +7 indicates exacerbation of paw swelling.
Assay [16] has as its system Rattus norvegicus. Description: Reduction in paw swelling at 100 mg/kg po dose in rat using adjuvant arthritis test; value is +4 indicates exacerbation of paw swelling.
The test system of assay [17] is Rattus norvegicus. Briefly: Reduction in paw swelling at 100 mg/kg po dose in rat using adjuvant arthritis test; value is +13 indicates exacerbation of paw swelling.
Assay [18] relates to Rattus norvegicus. Briefly: Reduction in paw swelling at 100 mg/kg po dose in rat using adjuvant arthritis test; value is +5 indicates exacerbation of paw swelling.
For assay [19], the system named is Rattus norvegicus. Briefly: Reduction in paw swelling at 100 mg/kg po dose in rat using adjuvant arthritis test; value is +20 indicates exacerbation of paw swelling.
In assay [20] the test system is Rattus norvegicus. Description: Reduction in paw swelling at 100 mg/kg po dose in rat using adjuvant arthritis test; value is +2 indicates exacerbation of paw swelling.

As to `COc1cccc(Oc2ccc(C)cc2CC(=O)O)c1`, in the assay on Rattus norvegicus [1], the Reduction is 10.

As to `CCc1cc(Cl)ccc1Oc1ccc(C)cc1CC(=O)O`, the Reduction in the assay with Rattus norvegicus [2] is listed as 17. For the same compound, in the assay listed under Rattus norvegicus [3], the Relative potency worked out at 0.4.

For the compound `Cc1ccc(Oc2c(Cl)cccc2CC(=O)O)c(Cl)c1`, the Reduction with Rattus norvegicus [4] came out at 23.

In the case of `CCCCc1ccc(Oc2ccc(C)cc2CC(=O)O)c(Cl)c1`, the Reduction with Rattus norvegicus [2] was 25. In addition, in the assay listed under Rattus norvegicus [3], the Relative potency amounted to 0.9.

Turning to `CCCCc1ccc(Oc2ccc(C)cc2Cl)c(CC(=O)O)c1`, in the assay on Rattus norvegicus [5], the Reduction came to 8.

For `Cc1ccc(Oc2cc(C)c(C)cc2CC(=O)O)c(Cl)c1`, the Reduction in the assay with Rattus norvegicus [6] is recorded as 14.

Compound `CCc1ccc(Oc2ccc(C)cc2CC(=O)O)c(Cl)c1` had an MUD in the assay filed under Rattus norvegicus [7] of more than 800 mg/kg. Further, in the assay with Rattus norvegicus [2], the Reduction is listed as 40. In addition, the Relative potency in the assay filed under Rattus norvegicus [3] is listed as 1.1.

In the assay listed under Rattus norvegicus [7], `Cc1ccc(Oc2ccc(C(C)(C)C)cc2Cl)c(CC(=O)O)c1` displayed an MUD of more than 500 mg/kg. In the assay on Rattus norvegicus [2], the Reduction turned out to be 34. Besides, the Relative potency in the assay filed under Rattus norvegicus [3] worked out at 1.6.

`CCC(C)c1ccc(Oc2ccc(C)cc2CC(=O)O)c(Cl)c1` (stereo unspecified): in the assay filed under Rattus norvegicus [8], the MUD came out at 800 mg/kg. The Reduction in the assay on Rattus norvegicus [2] was 42. Moreover, the Relative potency in the assay listed under Rattus norvegicus [3] turned out to be 3.

For `COc1ccc(Oc2ccc(C)cc2Cl)c(CC(=O)O)c1`, the Reduction in the assay with Rattus norvegicus [9] came to 6.

`COc1cc(Oc2ccc(C)cc2Cl)c(CC(=O)O)cc1C`: the Reduction in the assay on Rattus norvegicus [10] came out at 12.

Regarding `Cc1ccc(Oc2cccc(O)c2CC(=O)O)c(Cl)c1`, in the assay with Rattus norvegicus [11], the Reduction stood at 9.

Regarding `O=C(Cc1ccccc1Oc1ccc(Cl)cc1Cl)NO`, the Reduction with Rattus norvegicus [2] was 28%. In addition, the Relative potency in the assay listed under Rattus norvegicus [12] amounted to 1.

For the compound `Cc1ccc(Oc2cc(C)ccc2CC(=O)O)c(Cl)c1`, in the assay with Rattus norvegicus [13], the Reduction stood at 1.

In the case of `Cc1ccc(Oc2cc(C(F)(F)F)cc(C(F)(F)F)c2)c(CC(=O)O)c1`, the Reduction with Rattus norvegicus [1] stood at 10.

For `Cc1ccc(Oc2cc(C)c(Cl)cc2CC(=O)O)c(Cl)c1`, the Reduction in the assay on Rattus norvegicus [6] is on record as 14.

Regarding `Cc1ccc(Oc2cccc(O)c2)c(CC(=O)O)c1`, the Reduction in the assay with Rattus norvegicus [14] is recorded as 3.

For `COc1ccc(CC(=O)O)c(Oc2ccc(C)cc2Cl)c1`, the Reduction in the assay on Rattus norvegicus [6] worked out at 14.

For the compound `Cc1ccc(Oc2cc(Cl)c(C)cc2CC(=O)O)c(Cl)c1`, the Reduction in the assay on Rattus norvegicus [15] is given as 7.

Consider `Nc1cc(Cl)ccc1Oc1ccccc1CC(=O)O`, for which, in the assay on Rattus norvegicus [16], the Reduction was determined as 4.

In the case of `CCCCCCCCCCCCc1ccc(Oc2ccc(C)cc2CC(=O)O)c(Cl)c1`, the Reduction in the assay with Rattus norvegicus [2] was 26%. For the same compound, the Relative potency in the assay filed under Rattus norvegicus [3] stood at 0.3.

As to `O=C(O)/C=C/c1ccccc1Oc1ccc(Cl)cc1Cl`, the Reduction in the assay on Rattus norvegicus [5] is reported as 8.

Take `CCc1ccc(Oc2ccc(C)cc2Cl)c(CC(=O)O)c1`: the Reduction in the assay with Rattus norvegicus [17] was 13.

On to `Cc1ccc(Oc2cc(C)c(C)cc2Cl)c(CC(=O)O)c1`, for which, in the assay with Rattus norvegicus [2], the Reduction is 46. Besides, in the assay listed under Rattus norvegicus [3], the Relative potency is 0.4.

As for `Nc1ccc(Oc2ccccc2CC(=O)O)c(Cl)c1`, in the assay with Rattus norvegicus [18], the Reduction was 5.

`Cc1ccc(Oc2cc(O)ccc2CC(=O)O)c(Cl)c1`: the Reduction in the assay with Rattus norvegicus [19] is on record as 20.

In the case of `Cc1ccc(Oc2ccc(C3CCCCC3)cc2Cl)c(CC(=O)O)c1`, the Reduction with Rattus norvegicus [20] is listed as 2.

As for `O=C(O)Cc1ccccc1Oc1ccc(Cl)cc1Cl` [FENCLOFENAC], the MUD in the assay listed under Rattus norvegicus [8] is 800 mg/kg. The Reduction with Rattus norvegicus [2] stood at 36. Also, the Relative potency in the assay listed under Rattus norvegicus [3] was determined as 1.

For the origin of these results see ChEMBL document CHEMBL1122319, “Substituted (2-phenoxyphenyl)acetic acids with antiinflammatory activity. 1” (J Med Chem, 1983).
